What was measured:
Settings in all cases: stereoisomer not certain
[1] = target: T1, OR10G2 (Homo sapiens) (UniProt Q8NGC3)
T1 sequence (whole entry): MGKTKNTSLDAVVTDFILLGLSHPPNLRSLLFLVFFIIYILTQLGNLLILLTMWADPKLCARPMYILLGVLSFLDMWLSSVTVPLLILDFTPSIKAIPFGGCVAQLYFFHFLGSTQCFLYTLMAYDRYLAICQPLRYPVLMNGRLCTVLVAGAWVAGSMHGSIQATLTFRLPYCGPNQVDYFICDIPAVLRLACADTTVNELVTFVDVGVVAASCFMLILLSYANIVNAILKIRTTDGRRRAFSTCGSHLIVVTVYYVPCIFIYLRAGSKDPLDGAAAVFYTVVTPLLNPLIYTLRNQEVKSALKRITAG
How it was run: (§1)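 Each entry records the cell line, G-protein, co-transfected protein and tags used. Methods varied with the source, often transient luciferase assays in mammalian cell lines. A receptor–molecule pair is called responsive (active) if the original authors judged its signal statistically different from baseline and non-responsive (inactive) otherwise.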

[2] = target: T2, OR10G3 (Homo sapiens) (UniProt Q8NGC4)
T2 sequence (whole entry): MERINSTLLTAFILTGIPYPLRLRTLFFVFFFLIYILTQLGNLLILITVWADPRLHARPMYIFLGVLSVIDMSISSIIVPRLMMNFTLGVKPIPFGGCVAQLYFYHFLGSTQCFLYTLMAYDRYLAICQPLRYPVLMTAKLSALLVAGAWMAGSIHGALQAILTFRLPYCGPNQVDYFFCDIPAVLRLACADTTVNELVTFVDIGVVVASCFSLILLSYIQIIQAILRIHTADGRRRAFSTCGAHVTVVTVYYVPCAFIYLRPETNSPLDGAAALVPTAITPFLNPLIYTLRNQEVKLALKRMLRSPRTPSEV
How it was run: as §1

[3] = target: T3, OR10G4 (Homo sapiens) (UniProt Q8NGN3)
T3 sequence (whole entry): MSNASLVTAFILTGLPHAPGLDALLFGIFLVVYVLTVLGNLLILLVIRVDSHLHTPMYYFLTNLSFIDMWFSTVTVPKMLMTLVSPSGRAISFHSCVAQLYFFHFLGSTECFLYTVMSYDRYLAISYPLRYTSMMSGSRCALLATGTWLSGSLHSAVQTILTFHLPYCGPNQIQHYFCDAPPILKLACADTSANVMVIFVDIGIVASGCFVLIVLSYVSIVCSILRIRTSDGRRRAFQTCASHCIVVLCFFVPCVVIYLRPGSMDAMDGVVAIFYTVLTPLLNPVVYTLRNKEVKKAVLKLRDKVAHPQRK
How it was run: as §1

[4] = target: T4, OR10G6 (Homo sapiens) (UniProt Q8NH81)
T4 sequence (whole entry): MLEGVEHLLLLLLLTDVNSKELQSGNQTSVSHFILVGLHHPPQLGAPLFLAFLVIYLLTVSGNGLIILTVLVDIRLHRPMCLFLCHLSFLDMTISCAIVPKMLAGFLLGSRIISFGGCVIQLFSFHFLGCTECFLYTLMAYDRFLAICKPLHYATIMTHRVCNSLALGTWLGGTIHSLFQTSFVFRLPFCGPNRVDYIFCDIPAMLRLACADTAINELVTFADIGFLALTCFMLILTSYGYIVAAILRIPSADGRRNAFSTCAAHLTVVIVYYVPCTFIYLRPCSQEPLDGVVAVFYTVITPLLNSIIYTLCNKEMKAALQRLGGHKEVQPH
How it was run: as §1

[5] = target: T5, OR10G7 (Homo sapiens) (UniProt Q8NGN6)
T5 sequence (whole entry): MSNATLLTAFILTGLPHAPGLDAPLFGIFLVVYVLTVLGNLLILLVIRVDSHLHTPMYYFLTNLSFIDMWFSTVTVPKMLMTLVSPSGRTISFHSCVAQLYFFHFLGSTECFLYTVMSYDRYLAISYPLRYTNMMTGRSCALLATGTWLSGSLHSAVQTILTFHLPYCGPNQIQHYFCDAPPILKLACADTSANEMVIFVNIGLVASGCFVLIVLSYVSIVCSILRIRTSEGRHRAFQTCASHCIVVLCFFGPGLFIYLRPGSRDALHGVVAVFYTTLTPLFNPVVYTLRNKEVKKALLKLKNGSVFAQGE
How it was run: as §1

[6] = target: T6, OR10G8 (Homo sapiens) (UniProt Q8NGN5)
T6 sequence (whole entry): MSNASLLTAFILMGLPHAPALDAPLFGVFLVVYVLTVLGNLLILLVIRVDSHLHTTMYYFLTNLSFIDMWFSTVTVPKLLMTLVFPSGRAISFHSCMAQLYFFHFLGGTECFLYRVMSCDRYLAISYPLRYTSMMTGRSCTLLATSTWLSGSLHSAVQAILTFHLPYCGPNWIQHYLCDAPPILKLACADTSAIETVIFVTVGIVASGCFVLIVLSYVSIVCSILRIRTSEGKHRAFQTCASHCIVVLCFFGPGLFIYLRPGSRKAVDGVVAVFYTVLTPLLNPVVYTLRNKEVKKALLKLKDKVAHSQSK
How it was run: as §1

[7] = target: T7, OR10G9 (Homo sapiens) (UniProt Q8NGN4)
T7 sequence (whole entry): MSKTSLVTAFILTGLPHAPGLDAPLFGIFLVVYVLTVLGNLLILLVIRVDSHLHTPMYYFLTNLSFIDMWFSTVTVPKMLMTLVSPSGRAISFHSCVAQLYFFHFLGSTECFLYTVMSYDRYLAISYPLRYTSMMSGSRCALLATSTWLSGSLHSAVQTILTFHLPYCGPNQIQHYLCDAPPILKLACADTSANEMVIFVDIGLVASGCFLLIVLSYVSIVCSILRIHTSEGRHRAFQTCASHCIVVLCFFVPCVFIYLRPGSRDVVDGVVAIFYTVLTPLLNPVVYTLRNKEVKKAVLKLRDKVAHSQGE
How it was run: as §1

[8] = target: T8, OR10H1 (Homo sapiens) (UniProt Q9Y4A9)
T8 sequence (whole entry): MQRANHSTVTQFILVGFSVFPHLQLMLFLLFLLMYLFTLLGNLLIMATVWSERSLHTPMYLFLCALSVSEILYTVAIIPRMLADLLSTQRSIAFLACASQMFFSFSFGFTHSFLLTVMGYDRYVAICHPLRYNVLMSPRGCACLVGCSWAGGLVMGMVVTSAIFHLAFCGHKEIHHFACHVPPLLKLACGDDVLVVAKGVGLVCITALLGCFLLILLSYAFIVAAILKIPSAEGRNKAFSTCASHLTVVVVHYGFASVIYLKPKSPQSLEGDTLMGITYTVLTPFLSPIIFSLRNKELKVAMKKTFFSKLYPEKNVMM
How it was run: as §1

[9] = target: T9, OR10H2 (Homo sapiens) (UniProt O60403)
T9 sequence (whole entry): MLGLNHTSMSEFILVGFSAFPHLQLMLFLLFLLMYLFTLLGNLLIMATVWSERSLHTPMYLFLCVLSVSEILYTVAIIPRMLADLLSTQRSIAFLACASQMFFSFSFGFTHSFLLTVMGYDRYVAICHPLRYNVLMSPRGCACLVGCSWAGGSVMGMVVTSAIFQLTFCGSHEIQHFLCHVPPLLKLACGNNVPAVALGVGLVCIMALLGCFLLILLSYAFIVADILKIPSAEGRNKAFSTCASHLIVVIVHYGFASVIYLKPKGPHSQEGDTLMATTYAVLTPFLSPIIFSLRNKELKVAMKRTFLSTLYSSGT
How it was run: as §1

[10] = target: T10, OR10H3 (Homo sapiens) (UniProt O60404)
T10 sequence (whole entry): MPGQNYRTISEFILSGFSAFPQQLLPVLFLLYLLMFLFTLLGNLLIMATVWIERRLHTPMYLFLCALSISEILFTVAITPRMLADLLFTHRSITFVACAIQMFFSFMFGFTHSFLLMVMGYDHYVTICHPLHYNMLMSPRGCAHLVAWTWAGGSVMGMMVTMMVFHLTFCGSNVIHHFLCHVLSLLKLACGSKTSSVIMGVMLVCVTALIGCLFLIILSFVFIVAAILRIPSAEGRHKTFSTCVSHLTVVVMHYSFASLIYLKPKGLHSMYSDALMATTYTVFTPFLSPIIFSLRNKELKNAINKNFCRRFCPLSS
How it was run: as §1

[11] = target: T11, OR10H4 (Homo sapiens) (UniProt Q8NGA5)
T11 sequence (whole entry): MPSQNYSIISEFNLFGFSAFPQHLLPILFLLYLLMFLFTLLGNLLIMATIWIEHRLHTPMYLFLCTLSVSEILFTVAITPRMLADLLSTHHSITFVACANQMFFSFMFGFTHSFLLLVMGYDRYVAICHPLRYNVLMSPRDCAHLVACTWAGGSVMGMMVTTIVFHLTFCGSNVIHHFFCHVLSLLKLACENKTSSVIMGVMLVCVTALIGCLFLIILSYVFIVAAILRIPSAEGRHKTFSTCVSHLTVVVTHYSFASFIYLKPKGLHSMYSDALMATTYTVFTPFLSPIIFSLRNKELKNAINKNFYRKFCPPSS
How it was run: as §1

[12] = target: T12, OR10H5 (Homo sapiens) (UniProt Q8NGA6)
T12 sequence (whole entry): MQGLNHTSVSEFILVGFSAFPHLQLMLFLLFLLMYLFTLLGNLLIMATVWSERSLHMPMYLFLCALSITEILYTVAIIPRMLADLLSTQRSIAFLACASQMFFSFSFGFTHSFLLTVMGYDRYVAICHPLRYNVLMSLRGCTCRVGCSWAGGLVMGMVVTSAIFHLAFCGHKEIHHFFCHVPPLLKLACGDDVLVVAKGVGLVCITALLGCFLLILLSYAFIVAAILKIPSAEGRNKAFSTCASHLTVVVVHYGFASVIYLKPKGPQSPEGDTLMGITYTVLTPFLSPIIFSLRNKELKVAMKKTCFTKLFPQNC
How it was run: as §1

[13] = target: T13, OR10J3 (Homo sapiens) (UniProt Q5JRS4)
T13 sequence (whole entry): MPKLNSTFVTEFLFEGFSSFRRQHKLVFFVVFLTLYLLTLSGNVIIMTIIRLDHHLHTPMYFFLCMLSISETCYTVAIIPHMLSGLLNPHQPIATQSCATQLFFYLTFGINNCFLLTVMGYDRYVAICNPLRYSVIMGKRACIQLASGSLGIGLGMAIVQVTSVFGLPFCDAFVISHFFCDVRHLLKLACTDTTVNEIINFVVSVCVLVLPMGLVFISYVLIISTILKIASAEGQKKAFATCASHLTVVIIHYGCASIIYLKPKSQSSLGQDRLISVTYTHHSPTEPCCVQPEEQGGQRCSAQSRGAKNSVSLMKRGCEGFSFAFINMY
How it was run: as §1

[14] = target: OR10J4 (Homo sapiens) (UniProt P0C629)
How it was run: as §1

[15] = target: T14, OR10J5 (Homo sapiens) (UniProt Q8NHC4)
T14 sequence (whole entry): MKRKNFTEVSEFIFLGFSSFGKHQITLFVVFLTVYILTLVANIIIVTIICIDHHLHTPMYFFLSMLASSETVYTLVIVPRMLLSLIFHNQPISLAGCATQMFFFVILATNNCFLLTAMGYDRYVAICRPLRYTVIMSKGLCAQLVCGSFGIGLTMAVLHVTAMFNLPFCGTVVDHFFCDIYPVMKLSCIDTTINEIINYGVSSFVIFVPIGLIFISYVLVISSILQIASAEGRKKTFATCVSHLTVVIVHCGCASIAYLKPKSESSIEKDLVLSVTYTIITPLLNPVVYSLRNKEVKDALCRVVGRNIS
How it was run: as §1

[16] = target: T15, OR10K1 (Homo sapiens) (UniProt Q8NGX5)
T15 sequence (whole entry): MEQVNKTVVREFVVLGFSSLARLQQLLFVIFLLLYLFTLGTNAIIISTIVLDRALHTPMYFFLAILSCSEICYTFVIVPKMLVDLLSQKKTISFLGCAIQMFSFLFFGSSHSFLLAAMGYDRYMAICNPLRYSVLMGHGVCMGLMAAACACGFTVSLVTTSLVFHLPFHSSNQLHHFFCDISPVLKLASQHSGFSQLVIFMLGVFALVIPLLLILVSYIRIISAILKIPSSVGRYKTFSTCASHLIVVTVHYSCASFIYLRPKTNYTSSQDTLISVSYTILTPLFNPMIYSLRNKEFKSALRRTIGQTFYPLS
How it was run: as §1

[17] = target: T16, OR10K2 (Homo sapiens) (UniProt Q6IF99)
T16 sequence (whole entry): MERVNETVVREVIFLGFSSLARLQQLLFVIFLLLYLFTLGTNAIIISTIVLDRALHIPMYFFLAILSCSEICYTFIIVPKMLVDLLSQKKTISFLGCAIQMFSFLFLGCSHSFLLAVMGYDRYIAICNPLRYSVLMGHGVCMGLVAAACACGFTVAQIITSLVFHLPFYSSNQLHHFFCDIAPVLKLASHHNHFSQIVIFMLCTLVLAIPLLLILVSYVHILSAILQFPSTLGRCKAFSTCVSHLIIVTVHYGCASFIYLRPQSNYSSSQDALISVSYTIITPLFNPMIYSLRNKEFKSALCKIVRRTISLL
How it was run: as §1

[18] = target: T17, OR10P1 (Homo sapiens) (UniProt Q8NGE3)
T17 sequence (whole entry): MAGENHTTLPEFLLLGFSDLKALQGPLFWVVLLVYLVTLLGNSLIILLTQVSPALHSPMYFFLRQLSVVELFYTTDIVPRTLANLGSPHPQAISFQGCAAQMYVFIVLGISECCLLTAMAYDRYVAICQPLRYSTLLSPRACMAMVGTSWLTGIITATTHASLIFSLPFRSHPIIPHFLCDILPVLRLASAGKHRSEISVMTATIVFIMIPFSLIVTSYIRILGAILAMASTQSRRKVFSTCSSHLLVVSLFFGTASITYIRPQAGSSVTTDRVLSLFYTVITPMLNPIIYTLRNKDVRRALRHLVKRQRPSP
How it was run: as §1

[19] = target: T18, OR10Q1 (Homo sapiens) (UniProt Q8NGQ4)
T18 sequence (whole entry): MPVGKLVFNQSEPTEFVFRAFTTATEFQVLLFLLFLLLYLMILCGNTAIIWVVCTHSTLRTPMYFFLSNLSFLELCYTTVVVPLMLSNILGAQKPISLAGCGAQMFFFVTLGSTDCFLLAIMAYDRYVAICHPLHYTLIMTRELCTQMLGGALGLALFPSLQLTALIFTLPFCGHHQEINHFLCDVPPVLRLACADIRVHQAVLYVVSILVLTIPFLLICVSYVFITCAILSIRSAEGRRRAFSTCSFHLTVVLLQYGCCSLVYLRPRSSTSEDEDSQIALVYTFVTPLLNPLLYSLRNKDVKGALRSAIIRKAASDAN
How it was run: as §1

Measured: odorant receptor agonist call

Chain of OR10J4 (Homo sapiens) (P0C629 whole entry F198I): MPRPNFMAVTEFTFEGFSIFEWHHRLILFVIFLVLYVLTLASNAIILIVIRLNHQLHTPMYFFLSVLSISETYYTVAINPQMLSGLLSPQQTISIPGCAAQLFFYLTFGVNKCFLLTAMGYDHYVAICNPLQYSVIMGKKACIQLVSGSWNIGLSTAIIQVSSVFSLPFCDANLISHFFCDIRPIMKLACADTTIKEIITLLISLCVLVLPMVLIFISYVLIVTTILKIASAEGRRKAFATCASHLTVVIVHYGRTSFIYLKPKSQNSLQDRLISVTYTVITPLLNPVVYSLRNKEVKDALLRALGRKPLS

CC1CCCCCCCCCCCCC(=O)C1 (centres undefined)
inactive: [1] | [2] | [3] | [4] | [5] | [6] | [7] | [8] | [9] | [10] | [11] | [12] | [13] | [14] | [15] | [16] | [17] | [18] | [19]
